# Test results published in ChEMBL document CHEMBL1649387, “Synthesis and evaluation of quinonoid compounds against tumor cell lines” (Eur J Med Chem, 2011).
# The source made the active and inactive calls. No cut-off for these calls is given here.
# Columns and labels:
# SF-295 [1] = assay: Induction of lipid peroxidation in human SF295 cells assessed as increase in TBARS formation at 5 uM after 24 hrs in presence of […]; type: functional, cell-based
# Procedure, shortened: (§1)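 Cells treated 24 h, with or without 24 h pretreatment with 5 mM NAC. Cells lysed with Tris-HCl (15 mM, 1 h) and heated with TCA/HCl/thiobarbituric acid for 15 min at 100 °C, then centrifuged. TBARS read at 532 nm against hydrolyzed 1,1,3,3-tetramethoxypropane standard and normalized to protein.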
# SF-295 [2] = assay: Induction of lipid peroxidation in human SF295 cells assessed as increase in TBARS formation at 5 uM after 24 hrs; type: functional, cell-based; procedure, shortened: as §1
# HL-60 [3] = assay: DNA damage index, DNA damage in human HL60 cells to DNA damage in human HL60 cells with FPG/ENDO3 DNA repair enzymes in presence of […]; type: functional
# Procedure, shortened: (§2)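 Cells treated 12 h, then alkaline comet slides washed in enzyme buffer (40 mM HEPES, 100 mM KCl, 0.5 mM Na2EDTA, 0.2 mg/mL BSA, pH 8.0). Slides then incubated with FPG (30 min, 37 °C) or ENDOIII (45 min, 37 °C). Enzyme-sensitive sites = total breaks minus buffer-only breaks. 100 cells scored per group. NAC pretreatment 5 mM. Mean ± S.E.M. of three experiments.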
# PBMC = assay: Cytotoxicity against human PBMC cells after 72 hrs by Alamar Blue assay; type: cell-based
# HCT-8 [4] = assay: DNA damage index, DNA damage in human HCT8 cells to DNA damage in human HL60 cells with FPG/ENDO3 DNA repair enzymes; type: functional; procedure, shortened: as §2
# HL-60 [5] = assay: DNA damage index, DNA damage in human HL60 cells to DNA damage in human HL60 cells with FPG/ENDO3 DNA repair enzymes; type: functional; procedure, shortened: as §2
# MDA-MB-435 [6] = assay: Induction of lipid peroxidation in human MDA-MB-435 cells assessed as increase in TBARS formation at 5 uM after 24 hrs; type: functional, cell-based; procedure, shortened: as §1
# MDA-MB-435 [7] = assay: DNA damage index, DNA damage in human MDA-MB-435 cells to DNA damage in human HL60 cells with FPG/ENDO3 DNA repair enzymes; type: functional; procedure, shortened: as §2
# HL-60 [8] = assay: Induction of lipid peroxidation in human HL60 cells assessed as increase in TBARS formation at 5 uM after 24 hrs; type: functional, cell-based; procedure, shortened: as §1
# SF-295 [9] = assay: DNA damage index, DNA damage in human SF295 cells to DNA damage in human HL60 cells with FPG/ENDO3 DNA repair enzymes; type: functional; procedure, shortened: as §2
# HCT-8 [10] = assay: Induction of lipid peroxidation in human HCT8 cells assessed as increase in TBARS formation at 5 uM after 24 hrs; type: functional, cell-based; procedure, shortened: as §1
# SF-295 [11] = assay: DNA damage index, DNA damage in human SF295 cells to DNA damage in human HL60 cells with FPG/ENDO3 DNA repair enzymes in presence of […]; type: functional; procedure, shortened: as §2
# HL-60 [12] = assay: Induction of lipid peroxidation in human HL60 cells assessed as increase in TBARS formation at 5 uM after 24 hrs in presence of […]; type: functional, cell-based; procedure, shortened: as §1
# MDA-MB-435 [13] = assay: Induction of lipid peroxidation in human MDA-MB-435 cells assessed as increase in TBARS formation at 5 uM after 24 hrs in presence of […]; type: functional, cell-based; procedure, shortened: as §1
# MDA-MB-435 [14] = assay: DNA damage index, DNA damage in human MDA-MB-435 cells to DNA damage in human HL60 cells with FPG/ENDO3 DNA repair enzymes in presence of […]; type: functional; procedure, shortened: as §2
# HCT-8 [15] = assay: DNA damage index, DNA damage in human HCT8 cells to DNA damage in human HL60 cells with FPG/ENDO3 DNA repair enzymes in presence of […]; type: functional; procedure, shortened: as §2
# HCT-8 [16] = assay: Induction of lipid peroxidation in human HCT8 cells assessed as increase in TBARS formation at 5 uM after 24 hrs in presence of […]; type: functional, cell-based; procedure, shortened: as §1
# HL-60 [17] = assay: Induction of apoptosis in human HL60 cells assessed as cell viability at 5 uM after 24 hrs by trypan blue exclusion assay; type: functional, cell-based
# Procedure, shortened: (§3)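 Cells incubated 24 h, with or without 24 h pretreatment with 5 mM NAC. Viability determined by trypan blue dye exclusion.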
# MDA-MB-435 [18] = assay: Cytotoxicity against human MDA-MB-435 cells after 72 hrs by MTT assay; type: functional, cell-based; settings: MDA-MB-435, 72 h
# HCT-8 [19] = assay: Genotoxicity in human HCT8 cells assessed as DNA strand breaks at 5 uM after 24 hrs by comet assay; type: functional, cell-based
# Procedure, shortened: (§4)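 Cells treated 24 h, with or without 24 h pretreatment with 5 mM NAC. Cells embedded in 0.75% low-melt agarose and lysed (pH 10.0, 4 °C, ≥1 h). DNA unwound 20 min in 300 mM NaOH/1 mM EDTA (pH >13), then electrophoresed 20 min at 0.86 V/cm and stained with ethidium bromide. 100 cells scored visually into classes 0–4 to give damage index.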
# HL-60 [20] = assay: Genotoxicity in human HL60 cells assessed as DNA strand breaks at 5 uM after 24 hrs by comet assay in presence of […]; type: functional, cell-based; procedure, shortened: as §4
# SF-295 [21] = assay: Genotoxicity in human SF295 cells assessed as DNA strand breaks at 5 uM after 24 hrs by comet assay; type: functional, cell-based; procedure, shortened: as §4
# MDA-MB-435 [22] = assay: Genotoxicity in human MDA-MB-435 cells assessed as DNA strand breaks at 5 uM after 24 hrs by comet assay in presence of […]; type: functional, cell-based; procedure, shortened: as §4
# HCT-8 [23] = assay: Genotoxicity in human HCT8 cells assessed as DNA strand breaks at 5 uM after 24 hrs by comet assay in presence of […]; type: functional, cell-based; procedure, shortened: as §4
# SF-295 [24] = assay: Cytotoxicity against human SF295 cells after 72 hrs by MTT assay; type: functional, cell-based; settings: SF-295, 72 h
# SF-295 [25] = assay: Induction of apoptosis in human SF295 cells assessed as cell viability at 5 uM after 24 hrs by trypan blue exclusion assay; type: functional, cell-based; procedure, shortened: as §3
# HCT-8 [26] = assay: Induction of apoptosis in human HCT8 cells assessed as cell viability at 5 uM after 24 hrs by trypan blue exclusion assay in presence of […]; type: functional, cell-based; procedure, shortened: as §3
# HCT-8 [27] = assay: Induction of apoptosis in human HCT8 cells assessed as cell viability at 5 uM after 24 hrs by trypan blue exclusion assay; type: functional, cell-based; procedure, shortened: as §3
# SF-295 [28] = assay: Genotoxicity in human SF295 cells assessed as DNA strand breaks at 5 uM after 24 hrs by comet assay in presence of […]; type: functional, cell-based; procedure, shortened: as §4
# SF-295 [29] = assay: Induction of apoptosis in human SF295 cells assessed as cell viability at 5 uM after 24 hrs by trypan blue exclusion assay in presence of […]; type: functional, cell-based; procedure, shortened: as §3
# MDA-MB-435 [30] = assay: Induction of apoptosis in human MDA-MB-435 cells assessed as cell viability at 5 uM after 24 hrs by trypan blue exclusion assay in presence of […]; type: functional, cell-based; procedure, shortened: as §3
# HL-60 [31] = assay: Cytotoxicity against human HL60 cells after 72 hrs by MTT assay; type: functional, cell-based; settings: HL-60, 72 h
# HL-60 [32] = assay: Genotoxicity in human HL60 cells assessed as DNA strand breaks at 5 uM after 24 hrs by comet assay; type: functional, cell-based; procedure, shortened: as §4
# MDA-MB-435 [33] = assay: Induction of apoptosis in human MDA-MB-435 cells assessed as cell viability at 5 uM after 24 hrs by trypan blue exclusion assay; type: functional, cell-based; procedure, shortened: as §3
# MDA-MB-435 [34] = assay: Genotoxicity in human MDA-MB-435 cells assessed as DNA strand breaks at 5 uM after 24 hrs by comet assay; type: functional, cell-based; procedure, shortened: as §4
# HL-60 [35] = assay: Induction of apoptosis in human HL60 cells assessed as cell viability at 5 uM after 24 hrs by trypan blue exclusion assay in presence of […]; type: functional, cell-based; procedure, shortened: as §3
# HCT-8 [36] = assay: Cytotoxicity against human HCT8 cells after 72 hrs by MTT assay; type: functional, cell-based; settings: HCT-8, 72 h
# HL-60 [37] = assay: Induction of apoptosis in human HL60 cells assessed as apoptotic nuclei at 5 uM after 24 hrs by acridine orange/ethidium bromide staining based fluorescence microscopy in presence of 1-bromoheptane; type: functional
# Procedure, shortened: (§5)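 Cells exposed 24 h, with or without 24 h pretreatment with 1-bromoheptane. Cell suspension mixed with acridine orange/ethidium bromide (each 100 in PBS) and spread on slide. 300 cells counted per point by fluorescence microscopy to give % apoptotic cells. Mean ± S.E.M. of three experiments.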
# HCT-8 [38] = assay: Induction of apoptosis in human HCT8 cells assessed as apoptotic nuclei at 5 uM after 24 hrs by acridine orange/ethidium bromide staining based fluorescence microscopy in presence of 1-bromoheptane; type: functional; procedure, shortened: as §5
# MDA-MB-435 [39] = assay: Induction of apoptosis in human MDA-MB-435 cells assessed as apoptotic nuclei at 5 uM after 24 hrs by acridine orange/ethidium bromide staining based fluorescence microscopy in presence of 1-bromoheptane; type: functional; procedure, shortened: as §5
# MDA-MB-435 [40] = assay: Induction of apoptosis in human MDA-MB-435 cells assessed as apoptotic nuclei at 5 uM after 24 hrs by acridine orange/ethidium bromide staining based fluorescence microscopy; type: functional; procedure, shortened: as §5
# HL-60 [41] = assay: Induction of apoptosis in human HL60 cells assessed as apoptotic nuclei at 5 uM after 24 hrs by acridine orange/ethidium bromide staining based fluorescence microscopy; type: functional; procedure, shortened: as §5
# HCT-8 [42] = assay: Induction of apoptosis in human HCT8 cells assessed as apoptotic nuclei at 5 uM after 24 hrs by acridine orange/ethidium bromide staining based fluorescence microscopy; type: functional; procedure, shortened: as §5
# SF-295 [43] = assay: Induction of apoptosis in human SF295 cells assessed as apoptotic nuclei at 5 uM after 24 hrs by acridine orange/ethidium bromide staining based fluorescence microscopy in presence of 1-bromoheptane; type: functional; procedure, shortened: as §5
# SF-295 [44] = assay: Induction of apoptosis in human SF295 cells assessed as apoptotic nuclei at 5 uM after 24 hrs by acridine orange/ethidium bromide staining based fluorescence microscopy; type: functional; procedure, shortened: as §5
SMILES,Activity (SF-295 [1]),Activity (SF-295 [2]),IC50 (PBMC),Activity (MDA-MB-435 [6]),Activity (HL-60 [8]),Activity (HCT-8 [10]),Activity (HL-60 [12]),Activity (MDA-MB-435 [13]),Activity (HCT-8 [16]),Activity (HL-60 [17]),IC50 (MDA-MB-435 [18]),Activity (HCT-8 [19]),Activity (HL-60 [20]),Activity (SF-295 [21]),Activity (MDA-MB-435 [22]),Activity (HCT-8 [23]),IC50 (SF-295 [24]),Activity (SF-295 [25]),IC50 (HL-60 [31]),IC50 (HCT-8 [36]),further results
CC1(C)CCC2=C(O1)c1ccccc1C(=O)C2=O [LAPACHONE],inactive,Active,> 20.6 µM,Active,Active,Active,inactive,inactive,inactive,,,,,,,,,,,,Ratio (HL-60 [3]): 8.33; Ratio (HCT-8 [4]): 72.41; Ratio (HL-60 [5]): 61.36; Ratio (MDA-MB-435 [7]): 83.17; Ratio (SF-295 [9]): 58.75; Ratio (SF-295 [11]): 8.72; Ratio (MDA-MB-435 [14]): 5.16; Ratio (HCT-8 [15]): 11.41
CC1(C)OC2=C(C(=O)C(=O)c3ccccc32)[C@H](n2cc(-c3ccc(F)cc3)nn2)[C@H]1Br,inactive,Active,3.37 µM,Active,Active,Active,inactive,inactive,inactive,Active,1200 nM,Active,inactive,Active,inactive,inactive,1760 nM,Active,1200 nM,2260 nM,Activity (HCT-8 [26]): inactive; Activity (HCT-8 [27]): Active; Activity (SF-295 [28]): inactive; Activity (SF-295 [29]): inactive; Activity (MDA-MB-435 [30]): inactive; Activity (HL-60 [32]): Active; Activity (MDA-MB-435 [33]): Active; Activity (MDA-MB-435 [34]): Active; Activity (HL-60 [35]): inactive
CC1(C)OC2=C(C(=O)C(=O)c3ccccc32)[C@H](n2cc(-c3ccccc3)nn2)[C@H]1Br,inactive,Active,,Active,Active,Active,inactive,inactive,inactive,Active,1220 nM,Active,inactive,Active,inactive,inactive,1550 nM,Active,1010 nM,1370 nM,Activity (HCT-8 [26]): inactive; Activity (HCT-8 [27]): Active; Activity (SF-295 [28]): inactive; Activity (SF-295 [29]): inactive; Activity (MDA-MB-435 [30]): inactive; Activity (HL-60 [32]): Active; Activity (MDA-MB-435 [33]): Active; Activity (MDA-MB-435 [34]): Active; Activity (HL-60 [35]): inactive
CC(C)CCC1=C(OC2(CCC(C)C)C(=O)C(=O)C3=C(CCCC3)C2=O)C(=O)C2=C(CCCC2)C1=O (configuration not stated),,,> 10.1 µM,,,,,,,,> 10100 nM,,,,,,> 10100 nM,,> 10100 nM,> 10100 nM,Activity (HL-60 [37]): 10.62%; Activity (HCT-8 [38]): 10.33%; Activity (MDA-MB-435 [39]): 13.72%; Activity (MDA-MB-435 [40]): 8.38%; Activity (HL-60 [41]): 10.21%; Activity (HCT-8 [42]): 5.85%; Activity (SF-295 [43]): 12.06%; Activity (SF-295 [44]): 8.33%
